Autophagy mod: autophagy modulation, high-content screen; MEF GFP-LC3 puncta imaging; test concentration mostly 10 µM; calls only at 10 µM (by protocol); 190,000 compounds, 0.98% hits;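 active means percentage of spot-positive cells more than 3 SD above its plate mean, without a fluorescence outlier flag or 80% toxicity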
MT stabilizer: stabilizes microtubules in HeLa cells; HeLa tubulin immunostaining HCS, 24 h; share of cells brighter than vehicle mean+2SD; % tubulin-high responders, % at 10 µM; 200,000 compounds, 0.83% hits;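 active means plate Z-score above 3 for both tubulin-high and condensed-nucleus cell shares, with cell loss under 80%, at 10 µM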;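 further: anti alpha tubulin signal scored within the nucleus-defined area of each cell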
b-catenin transl: modulators of beta-catenin nuclear translocation | HeLa beta-catenin nuclear translocation, immunofluorescence imaging | nuclear translocation activity, % at 5 µM | 190,000 compounds, 0.3% hits | AID 1665;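 active means nuclear translocation activity above 50% at 5 µM, with a well cell count of 50 or more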;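 further: per-cell ratio of nuclear to cytoplasmic median beta-catenin stain intensity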
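Test system: human HeLa cells, native beta-catenin. Compound dosing: 5 µM primary single dose, 0.1% DMSO, 0.02–20 µM confirmation series. Incubation: compound exposure 24 h at 37°C. Detection: beta-catenin immunostaining with DAPI counterstain, 20x imaging, 6 fields/well. Read-out basis: Nuclear/cytoplasmic beta-catenin signal ratio, % activation.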
Dynein cargo inh: dynein cargo transport inhibition; 3617.4 mouse cells, GR-EGFP nuclear translocation imaging; test concentration mostly 20 µM; stimulated with dexamethasone, 1 µM; hits give low values; z-score, hits read low; 220,000 compounds, 0.47% hits; AID 1381;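 active means plate z-score of nuclear minus cytoplasmic receptor signal below a set negative limit, without overly bright fluorescence or cell loss, cut at about -3.5 in these data, passing the limit was not always enough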;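 further: z-score of nuclear minus cytoplasmic ring GR-EGFP intensity difference per well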
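Medium: Induction medium lacking tetracycline, stripped serum | Probe or stimulus: 1.0 µM final dexamethasone stimulus | Schedule: 48 h induction, then 1 h compound, then 30 min agonist, 37 °C | Signal: Automated 10x imaging of fixed Hoechst-stained cells | Evaluation: Per-cell GR-EGFP intensity, nucleus versus surrounding cytoplasmic ring, well-averaged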
L major viab: Leishmania major promastigote growth inhibition; Leishmania major promastigotes, resazurin fluorescence viability; 200,000 compounds, 9% hits; inhibition, % at 10 µM; in the data active means inhibition above about 50%;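 further: promastigotes grown with compound for 44 hours at 28 °C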
CHOP inhibitor: inhibitors of CHOP induction in ER stress response | AID 2732 | CHO-K1 CHOP-promoter luciferase, tunicamycin-induced, 15-18 h | inhibition, % at 10 µM | 220,000 compounds, 3.8% hits;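 active means compounds that reduced the stress-induced luciferase reporter signal by more than about 70% of percent inhibition, limit read from the data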
Each line names hits and unclear results; the compound was inactive in the other large screens. Most compounds without a hit are left out; they make up all but 12% or so of the library.

O=C1CN(C(=O)COC(=O)CCSc2ccccc2Cl)c2ccccc2N1	none (no result: b-catenin transl)
OC(CCCCN1CCCCC1)c1ccccc1 (stereo not given)	L major viab 54
CCCCC(=O)Nc1nnc(-c2ccco2)o1	none
O=C(Nc1ccc(NC(=O)c2cccs2)cc1)c1ccc(Br)o1	CHOP inhibitor 90.5 (no result: b-catenin transl)
CCOC(=O)c1ccccc1NS(=O)(=O)c1ccc(C)cc1	MT stabilizer 26 (no result: b-catenin transl)
COc1ccc(CC2(CO)CCN(Cc3nc(C(C)C)cs3)CC2)cc1	L major viab 91
Brc1ccc2c(c1)OCCOCCOc1cc(Br)ccc1OCCOCCOCCO2	L major viab 101, CHOP inhibitor 83
Cc1ccc(-c2nnc(Nc3ccc(C(=O)N(C)C)cc3)c3ccccc23)cc1S(=O)(=O)NCC1CCCO1 (stereo not given)	none
Cc1nnc(SCC(=O)c2ccc([N+](=O)[O-])cc2)s1	none
CCOc1ccc(N2C(=O)CC(N3CCN(C4CCc5ccccc5C4)CC3)C2=O)cc1 (stereo not given)	none
Cc1ccc2[nH]c(=O)c(N3CCOCC3)c(-c3ccccc3)c2c1	CHOP inhibitor 76.3 (no result: b-catenin transl)
CCOC(=O)c1ccc(-c2ccc(/C=N/NC(=O)CN(c3ccccc3Cl)S(C)(=O)=O)o2)cc1	none
CCOc1ccc(-c2nnc(SCC(=O)Nc3cc(C)on3)o2)cc1	CHOP inhibitor 77
CC(=O)c1ccc(OCCCC(=O)n2nnc3ccccc32)cc1	Autophagy mod active
N#CC1=C(N)NC(SCC(=O)c2ccc(Br)cc2)=C(C#N)C12CCCCC2	L major viab 100
Cc1cc(=O)oc2cc(NC(=O)c3cc4ccccc4o3)ccc12	Autophagy mod active
Cc1ccc(S(=O)(=O)Nc2ccc(O)c3ncccc23)cc1	b-catenin transl 58, L major viab 99, CHOP inhibitor 73
C=COCCNC(=O)Nc1ccc(Cl)c(Cl)c1	none
COc1ccc(-c2noc(CCC(=O)NCCCN3CCC(Cc4ccccc4)CC3)n2)cc1	Autophagy mod active, L major viab 100.5 (no result: b-catenin transl)
COc1ccc(NC(=O)c2c(Cl)n(C)c3ccccc23)cc1	MT stabilizer 49
CCOC(=O)c1c(NC(=O)CSc2nnc(Cc3ccccc3)o2)sc(C)c1C	none
CCOC(=O)C(C(=O)Nc1nc2ccccc2s1)C1CCCCC1 (stereo not given)	L major viab 85.5, CHOP inhibitor 74.2
Cc1cccc(N2C(=O)c3cccc4c(N5CCCCC5)c([N+](=O)[O-])cc(c34)C2=O)c1C	L major viab 89 (no result: b-catenin transl)
CN(c1cccc(Cl)c1)S(=O)(=O)c1cccc(C(=O)Nc2ccc3c(c2)CCC3)c1	L major viab 95
COc1ccc(OC)c(C(=O)c2ccccc2)c1	none
O=C1C=C(c2ccccc2)OC(=O)C1C(=O)c1ccccc1 (stereo not given)	none
Clc1ccc(-c2c[n+](Cc3cccc(Cl)c3)c3n2CCC3)cc1	L major viab 100
C/C(=C/Cc1c(O)cc2oc(C)cc(=O)c2c1O)COC1OC(CO)C(O)C(O)C1O (stereo not given)	none (no result: b-catenin transl)
CCOc1ccc(/C=N/NC(=O)c2ccc(Cn3cc([N+](=O)[O-])cn3)o2)cc1	none
CCc1cccc(OCCCCNCCO)c1	L major viab 91.3 (no result: b-catenin transl)
O=C(O)c1ccc(N2CCS(=O)(=O)CC2)cc1	none
N/C(Cc1ccc(Cl)cc1)=N\OC(=O)C1CCCCC1	L major viab 73
O=C(COC(=O)C1CCC1)Nc1ccccc1Sc1ccccc1	none
Cc1ccccc1NC(=O)COC(=O)c1cc(=O)c2ccccc2o1	none
COc1ccc(/C=C/c2c([N+](=O)[O-])c(=O)n(C)c(=O)n2C)cc1	none
COC(=O)/C=C1\SC(N)=NC1=O	none (no result: Autophagy mod, MT stabilizer, L major viab)
COc1ccc(S(=O)(=O)Nc2cc(Sc3ncn[nH]3)c(O)c3ccccc23)cc1	Dynein cargo inh -4.5, L major viab 100 (no result: b-catenin transl)
Cc1ccc(/C=N/NC(=O)NC23CC4CC(CC(C4)C2)C3)o1	none (no result: Autophagy mod, MT stabilizer, Dynein cargo inh, L major viab, CHOP inhibitor)
O=C(NC1CCN(Cc2ccccc2)CC1)C1COc2ccccc2O1 (stereo not given)	L major viab 92
Cc1cc(Cl)ccc1OCCCC(=O)NCCCn1ccnc1	none
O=C1CCC(/C=C/c2ccccc2)=NN1Cc1ccc(F)cc1	none
COc1ccc(OC)c(NC(=O)Cn2cc(C#N)c3cc(Br)ccc32)c1	none
O=C(CSc1nnc(COc2ccc(Cl)cc2)o1)N1c2ccccc2CCc2ccccc21	L major viab 67 (no result: CHOP inhibitor)
CCOC(=O)/C(C#N)=C1/C=C(C)NC(c2ccccc2O)=N1	none
CC(=O)c1cc2c(cc1NC(=O)CN1CCCCCCC1)OCO2	CHOP inhibitor 85
O=C(CN1CCCN(S(=O)(=O)c2ccc(Br)cc2)CC1)Nc1ccc2cn[nH]c2c1	none (no result: b-catenin transl, CHOP inhibitor)
CSC(N)=NCCC[C@H](N)C(=O)O	none (no result: Autophagy mod, MT stabilizer, b-catenin transl, Dynein cargo inh, L major viab)
CCOC(=O)CNC(=O)c1cccnc1Oc1ccc(Cl)cc1	none (no result: Autophagy mod, MT stabilizer, L major viab)
O=S(=O)(c1ccc(-c2ccon2)s1)N1CCN(CCN2CCOCC2)CC1	none (no result: Autophagy mod, MT stabilizer, L major viab)
CCOC(=O)c1cc2c(ccn2C)n1CC(=O)N1CCN(c2ccc(F)cc2)CC1	none
OC(COc1ccccc1CNCc1cccnc1)CN1CCc2ccccc2C1 (stereo not given)	none
C=CCn1c(N(C)C)nc2c1c(=O)[nH]c(=O)n2C	none (no result: Autophagy mod, MT stabilizer, L major viab)
CCOC(=O)C1(CCCc2ccccc2)CCN(Cc2cn(CC)nc2C)CC1	L major viab 84
O=C(CN(CCc1ccccc1)S(=O)(=O)c1ccc(Br)cc1)N/N=C/c1ccc2c(c1)OCO2	none
CCOC(=O)NC(=O)COC(=O)Cc1cc(OC)c(OC)c(OC)c1	none
Clc1ccc(OCCCn2cncn2)cc1Cl	L major viab 99.7
O=[N+]([O-])c1cccc(CNC2CCCCCC2)c1	L major viab 86.2
Nc1cc(N)nc(SCC(=O)N2CCN(S(=O)(=O)c3ccccc3)CC2)n1	none (no result: Autophagy mod, MT stabilizer, L major viab)
CC1=CC2CC1C1C(=O)N(c3ccc(S(=O)(=O)Nc4nc(C)cc(C)n4)cc3)C(=O)C21 (stereo not given)	L major viab 52
Cc1cc2c(c(=O)o1)C(c1ccc([N+](=O)[O-])o1)C(C#N)=C(N)O2 (stereo not given)	none (no result: Autophagy mod, MT stabilizer, L major viab)
Cn1cnc([N+](=O)[O-])c1Nc1cccc(O)c1	none
Cn1c(=O)c2c(nc(CN3CCc4ccccc4C3)n2Cc2ccccc2F)n(C)c1=O	L major viab 61
CCC(=O)n1nc(NCc2ccccc2OC)nc1NCc1ccccc1OC	CHOP inhibitor 76 (no result: b-catenin transl)
CC(C)C(=O)Nc1ccc(C(=O)N/N=C/c2cc(Br)cc(Br)c2O)cc1	L major viab 88.9
COc1ccc(Cn2nnnc2C(c2cccs2)N2CCCCCC2)cc1 (stereo not given)	L major viab 57
